Experimental data taken from the RNAGym collection of RNA variant scans (doi:10.1002/anie.201605470).

B1: Osa-1-4 twister ribozyme (parent)
chain: CCGCCUAACACUGCCAAUGCCGGUCCCAAGCCCGGAUAAAAGUGGAGGGGGCGG

Variants of: B1
Assay: self-cleavage, relative activity (ratio to wild type); higher = more cleavage; co-transcriptional
In short: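 In vitro transcription at 37 °C for 2 h allowed the twister ribozyme to cleave itself as it was made. Its 54-nucleotide Oryza sativa template had been synthesised with 97 % wild-type base and 1 % of each other base at the 48 positions downstream of the cleavage site. A template-switching oligonucleotide was used for reverse transcription, followed by PCR amplification and deep sequencing. Whether reads carried upstream sequence set the cleavage status, and relative activity is the fraction cleaved normalised to wild type.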

Variant | self-cleavage
A28G A41C | 0.13
A28G A41G | 0.14
A28G A41U | 0.23
A28G G49U | 0.06
A28G G49C | 0.04
A28G G49A | 0.06
A28G A36U | 0.36
A28G A36G | 0.45
A28G A36C | 0.09
A28U G49U | 0.09
A28U G49C | 0.06
A28U G49A | 0.08
A28U C26U | 0.22
A28U C26G | 0.1
A28U C26A | 0.04
A28U G44A | 0.74
A28U G44U | 0.49
A28U G44C | 0.78
A28G A46U | 0.05
A28G A46C | 0.04
A28G A46G | 0.5
A28G G47C | 0.04
A28G G47U | 0.07
A28G G47A | 0.08

Variant | self-cleavage
A28G G45A | 0.05
A28G G45C | 0.04
A28G G45U | 0.05
A28G A39U | 0.16
A28G A39C | 0.11
A28G A39G | 0.17
A28G A40U | 0.09
A28G A40G | 0.14
A28G A40C | 0.05
A28U A39G | 0.79
A28U A39U | 0.76
A28U A39C | 0.63
A28G C20A | 0.37
A28G C20G | 0.08
A28G C20U | 0.31
A28C G47U | 0.19
A28C G47C | 0.08
A28C G47A | 0.2
A28G G22C | 0.06
A28G G22A | 0.14
A28G G22U | 0.1
A28G C33G | 0.05
A28G C33U | 0.11
A28G C33A | 0.06

Variant | self-cleavage
A28C G23A | 0.2
A28C G23C | 0.05
A28C G23U | 0.07
A28C G45C | 0.03
A28C G45A | 0.13
A28C G45U | 0.08
A28U G50U | 0.95
A28U G50A | 0.42
A28U G50C | 0.81
A28C G30C | 0.05
A28C G30U | 0.04
A28C G30A | 0.04
A28U U24A | 0.08
A28U U24C | 0.09
A28U U24G | 0.02
A28U C52U | 0.97
A28U C52A | 0.93
A28U C52G | 0.96
A28C G34C | 0.38
A28C G34U | 0.51
A28C G34A | 0.69
A28G G53A | 0.14
A28G G53U | 0.1
A28G G53C | 0.06

Variant | self-cleavage
A28C G53C | 0.08
A28C G53A | 0.78
A28C G53U | 0.23
A28U G13U | 0.03
A28U G13A | 0.06
A28U G13C | 0.02
A28G C26G | 0.21
A28G C26A | 0.03
A28G C26U | 0.11
A28U A46C | 0.07
A28U A46U | 0.08
A28U A46G | 0.7
A28U A8U | 0.09
A28U A8G | 0.18
A28U A8C | 0.06
A28U C14G | 0.07
A28U C14A | 0.05
A28U C14U | 0.14
A28G C21A | 0.07
A28G C21G | 0.06
A28G C21U | 0.23
A28G A7U | 0.07
A28G A7C | 0.04
A28G A7G | 0.38

Variant | self-cleavage
A28G G19U | 0.08
A28G G19C | 0.05
A28G G19A | 0.15
A28U U12C | 0.13
A28U U12A | 0.38
A28U U12G | 0.11
A28G U43G | 0.09
A28G U43C | 0.1
A28G U43A | 0.14
A28G U18G | 0.59
A28G U18A | 0.34
A28G U18C | 0.23
A28G C27U | 0.07
A28G C27G | 0.1
A28G C27A | 0.06
A28U G47U | 0.1
A28U G47C | 0.06
A28U G47A | 0.09
A28C G44U | 0.75
A28C G44A | 0.95
A28C G44C | 0.95
A28U C27G | 0.05
A28U C27A | 0.09
A28U C27U | 0.15

Variant | self-cleavage
A28U G53C | 0.08
A28U G53A | 0.42
A28U G53U | 0.15
A28G U37A | 0.25
A28G U37C | 0.37
A28G U37G | 0.51
A28U G30C | 0.05
A28U G30U | 0.04
A28U G30A | 0.04
A28G C9U | 0.11
A28G C9G | 0.29
A28G C9A | 0.04
A28U G35C | 0.15
A28U G35A | 0.73
A28U G35U | 0.71
A28U A38U | 0.87
A28U A38C | 0.95
A28U A38G | 0.92
A28C G35A | 0.81
A28C G35C | 0.4
A28C G35U | 0.85
A28U A29U | 0.06
A28U A29C | 0.03
A28U A29G | 0.08

Variant | self-cleavage
A29C A7C | 0.03
A29C A7G | 0.03
A28U C32G | 0.1
A28U C32U | 0.1
A28U C32A | 0.07
A28G A38G | 0.22
A28G A38U | 0.23
A28G A38C | 0.21
A28G U12C | 0.1
A28G U12A | 0.12
A28G U12G | 0.07
A28G A8C | 0.05
A28G A8U | 0.07
A28G A8G | 0.19
A28G A29C | 0.02
A28G A29U | 0.06
A28G A29G | 0.08
A29C | 0.05
A28G G51A | 0.11
A28G G51U | 0.06
A28G G51C | 0.06
A28U C25A | 0.07
A28U C25U | 0.28
